Assay results reported in ChEMBL document CHEMBL1127454, “Differential inhibition of aminopeptidase A and aminopeptidase N by new beta-amino thiols” (J Med Chem, 1994).

What follows are compounds tested against T1, Aminopeptidase N (Sus scrofa, UniProt P15145) (assay: Inhibitory potency was measured on aminopeptidase N (APN)).
T1 sequence (P15145 whole entry): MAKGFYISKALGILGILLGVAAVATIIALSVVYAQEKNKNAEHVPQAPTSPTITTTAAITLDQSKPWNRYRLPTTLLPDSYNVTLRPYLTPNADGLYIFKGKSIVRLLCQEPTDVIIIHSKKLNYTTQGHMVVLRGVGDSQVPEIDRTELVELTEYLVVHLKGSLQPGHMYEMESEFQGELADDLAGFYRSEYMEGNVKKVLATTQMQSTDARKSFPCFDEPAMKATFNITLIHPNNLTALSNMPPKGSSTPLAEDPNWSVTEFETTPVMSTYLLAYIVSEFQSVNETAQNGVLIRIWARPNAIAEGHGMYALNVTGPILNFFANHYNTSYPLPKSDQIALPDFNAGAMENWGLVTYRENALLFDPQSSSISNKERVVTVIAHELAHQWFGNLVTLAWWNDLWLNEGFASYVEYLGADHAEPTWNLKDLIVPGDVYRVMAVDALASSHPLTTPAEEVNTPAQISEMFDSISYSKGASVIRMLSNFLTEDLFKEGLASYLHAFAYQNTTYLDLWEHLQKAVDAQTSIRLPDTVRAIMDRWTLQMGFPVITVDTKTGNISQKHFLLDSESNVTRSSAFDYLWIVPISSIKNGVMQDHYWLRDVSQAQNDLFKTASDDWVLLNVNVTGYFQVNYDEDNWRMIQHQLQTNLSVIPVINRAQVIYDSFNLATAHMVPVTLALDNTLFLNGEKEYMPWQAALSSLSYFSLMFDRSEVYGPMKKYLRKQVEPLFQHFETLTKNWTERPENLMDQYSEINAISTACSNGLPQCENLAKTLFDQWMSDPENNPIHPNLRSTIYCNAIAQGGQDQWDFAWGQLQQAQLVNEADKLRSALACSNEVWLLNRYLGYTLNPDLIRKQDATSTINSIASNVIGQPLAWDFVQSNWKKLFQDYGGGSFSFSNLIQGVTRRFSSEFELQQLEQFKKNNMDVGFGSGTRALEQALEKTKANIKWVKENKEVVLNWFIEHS
Summary of the method: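 APN preincubated 15 min at 25 °C with varied inhibitor levels in 50 mM Tris-HCl pH 7.4. […] Reaction run 15 min, stopped with HCl. Released [3H]Tyr separated on polystyrene beads and counted by liquid scintillation. Thiols dissolved with DTT (100 equiv). Ki derived from IC50 via Cheng-Prusoff, competitive inhibition assumed. Three experiments, triplicate.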

Ki	Structure (SMILES)
0.28 µM	NC(CS)CCCCC(=O)O (centres undefined)
25 µM	N[C@H](CS)CCS(=O)(=O)O
0.33 µM	N[C@H](CS)CCCC(=O)O
0.032 µM	N[C@H](CS)CCCS
15.5 µM	N[C@@H](CS)CCCC(=O)O
0.6 µM	NC(CS)CCC(C(=O)O)C(=O)O (centres undefined)
4.5 µM	NC(CS)CC(C(=O)O)C(=O)O (centres undefined)
4 µM	CC(C[C@H](N)CS)C(=O)O (some centres undefined)
2.8 µM	CC(CC(N)CS)C(=O)O (centres undefined)
0.037 µM	N[C@H](CS)CCCC(=O)NO
1.9 µM	N[C@H](CS)CCCS(=O)(=O)O

Structure (SMILES)	Ki
NC(CS)CCCP(=O)(O)O (centres undefined)	3.7 µM
NC(CS)CCP(=O)(O)O (centres undefined)	12 µM

The compounds below were run against Glutamyl aminopeptidase (Oryctolagus cuniculus) (assay: Inhibition of aminopeptidase A (APA)).

Ki	Structure (SMILES)
0.14 µM	N[C@H](CS)CCC(=O)O
